Data set [1] deals with T1, N-terminal Xaa-Pro-Lys N-methyltransferase 1 (Homo sapiens) (UniProt Q9BV86).
T1 sequence (whole entry): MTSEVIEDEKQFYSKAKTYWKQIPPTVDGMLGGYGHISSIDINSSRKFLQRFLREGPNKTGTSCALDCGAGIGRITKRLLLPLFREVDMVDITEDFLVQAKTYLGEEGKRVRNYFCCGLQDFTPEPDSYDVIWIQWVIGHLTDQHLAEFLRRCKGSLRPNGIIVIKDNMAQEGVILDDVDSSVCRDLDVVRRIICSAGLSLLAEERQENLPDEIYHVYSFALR
Put plainly: Substrate activity at recombinant human full-length His6-tagged NTMT1 (1 to 222 residues) expressed in Escherichia coli BL21-CodonPlus(DE3)-RIL competent cells by MALDI-MS analysis.

Data set [2] concerns the target T2, N-terminal Xaa-Pro-Lys N-methyltransferase 1 (Homo sapiens, UniProt Q9BV86).
T2 sequence (Q9BV86 whole entry): T1 sequence (whole entry)
Put plainly: Inhibition of recombinant human full-length His6-tagged NTMT1 (1 to 222 residues) expressed in Escherichia coli BL21-CodonPlus(DE3)-RIL competent cells pre-incubated for 10 mins in presence of SAM and SAHH before RCC1-6 addition and measured after 15 mins by fluorescence based SAHH-coupled assay. In short, it runs like this: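 Pre-incubated 10 min at 37 °C, then started with RCC1-6 (10 µL of 50 µM stock in 100 µL). Line 11 screened at 30 µM; line 12 used 0–100 µM three-fold series, four-parameter fit. Triplicate.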

The target in data set [3] is T1, N-terminal Xaa-Pro-Lys N-methyltransferase 1 (Homo sapiens). Put plainly: Inhibition of recombinant human full-length His6-tagged NTMT1 (1 to 222 residues) expressed in Escherichia coli BL21-CodonPlus(DE3)-RIL competent cells at 30 uM pre-incubated for 10 mins in presence of SAM and SAHH before RCC1-6 addition and measured after 15 mins by fluorescence based SAHH-coupled assay relative to control. The following applies: time 25.0 min. In short, it runs like this: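 Pre-incubated 10 min at 37 °C, then started with RCC1-6 (10 µL of 50 µM stock in 100 µL). Read Ex 370/Em 500 nm for 15 min at 37 °C. Line 11 screened at 30 µM; line 12 used 0–100 µM three-fold series, four-parameter fit. Triplicate.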

Data set [4] is described as follows: Drug penetration in human HCT116 cells at 1 uM by MALDI-MS analysis. It counts as ADME, cell-based. The conditions noted are these: hct-116, 1 µM. The method in brief: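 HCT116 cells in McCoy's 5A with 10% FBS and 1% antibiotic-antimycotic, seeded at 0.1 × 10^6 cells/mL in 24-well plates and incubated overnight at 37 °C, 5% CO2. Compound added and incubation continued for the specified time; TAT peptide run as control. Cells washed three times with PBS, freeze-lysed twice in liquid nitrogen, and lysate analysed by MALDI (DHB matrix) for intracellular compound.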

Data set [5] deals with T2, N-terminal Xaa-Pro-Lys N-methyltransferase 1. Put plainly: Binding affinity to recombinant human full-length His6-tagged NTMT1 (1 to 222 residues) by ITC assay. In short, it runs like this: (§1)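 ITC at 25 °C. Purified protein (NTMT1 for line 1, NTMT2 for line 2) in 20 mM Tris-HCl pH 7.5, 150 mM NaCl, 0.5 mM TCEP at 30–50 µM final. Compound at 0.5–1 mM in the same buffer, titrated in as 26 injections of 10 µl, 180 s apart, reference power 15 µcal/sec.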
A general note: Isothermal titration calorimetry measures the heat released or taken up as one component is titrated into another.

Data set [6] concerns the target N-terminal Xaa-Pro-Lys N-methyltransferase 2 (Homo sapiens, UniProt Q5VVY1). Put plainly: Binding affinity to recombinant human full-length His6-tagged NTMT2 by ITC assay. In short, it runs like this: as §1
Data set [7] concerns the target T1, N-terminal Xaa-Pro-Lys N-methyltransferase 1 (Homo sapiens). Put plainly: Inhibition of NTMT1 in human HCT116 cells assessed as decrease in me3-SPK level at 100 uM incubated for 72 hrs by Western blot analysis. It counts as cell-based. The conditions noted are these: […]. The method in brief:
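HCT116 cells seeded at 20,000 cells/well and treated 3 days with compound or PBS. Lysed in RIPA for 30 min on ice; equal protein (BCA) run on 12.5% SDS-PAGE and transferred to PVDF. Blotted with anti-me3-SPK (1:5000) overnight at 4 °C, with Lamin B1, SET and RCC1 antibodies, then HRP anti-rabbit.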

From ChEMBL document CHEMBL4725283, “Selective Peptidomimetic Inhibitors of NTMT1/2: Rational Design, Synthesis, Characterization, and Crystallographic Studies” (J Med Chem, 2020) come the findings set out here.

SMILES strings stand for the structures. The source made the active and inactive calls. The rule behind the calls is not given here. Where a SMILES comes first, the peptide text is derived from it. [ ]: non-standard residue; d: D form. The star is where a group is joined. ξ: configuration not given here. ξαMeP = CC1(C(=O)O)CCCN1; X1 = O=C(Cc1ccc(O)cc1)*; PhAc = O=C(Cc1ccccc1)*; Bz = O=C(c1ccccc1)*

Usually IC50 stands for the concentration needed to halve the response being measured. A word on the inhibition: it is the relative decrease from the control value, in per cent. Broadly, the Kd is the concentration at which binding is half-saturated.

Chain of N-terminal Xaa-Pro-Lys N-methyltransferase 2 (Q5VVY1 whole entry): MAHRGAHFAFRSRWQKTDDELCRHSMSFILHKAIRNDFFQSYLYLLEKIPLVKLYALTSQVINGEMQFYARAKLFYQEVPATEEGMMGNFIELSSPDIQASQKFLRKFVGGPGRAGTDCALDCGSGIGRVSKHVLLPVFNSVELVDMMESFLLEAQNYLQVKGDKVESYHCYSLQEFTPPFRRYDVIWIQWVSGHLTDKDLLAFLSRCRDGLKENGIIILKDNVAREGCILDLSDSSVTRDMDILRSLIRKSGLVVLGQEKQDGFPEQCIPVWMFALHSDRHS

As to `NCCCC[C@H](NC(=O)[C@@H]1CCCN1C(=O)Cc1ccc(O)cc1)C(=O)NCC(N)=O`, in data set [1], the outcome was inactive. In addition, the IC50 in data set [2] is 13 µM.

For the molecule `N=C(N)NCC[C@H](CC(N)=O)NC(=O)[C@H](CCCCN)NC(=O)[C@@H]1CCCN1C(=O)Cc1ccc(O)cc1`, the result in data set [1] was inactive. For the same molecule, the IC50 in data set [2] is 6.4 µM.

For the molecule `N=C(N)NCCC[C@H](NC(=O)[C@H](CCCCN)NC(=O)c1cccc(NC(=O)Cc2ccc(O)cc2)c1)C(N)=O`, the result in data set [1] was inactive. Also, in data set [2], the IC50 is more than 100 µM.

As for `N=C(N)NCCC[C@H](NC(=O)[C@H](CCCCN)NC(=O)[C@@H]1CCCN1C(=O)c1ccco1)C(N)=O`, the result in data set [1] was inactive. In data set [2], the IC50 was more than 100 µM.

Take `N=C(N)NCCC[C@H](NC(=O)[C@H](CCCCN)NC(=O)[C@@H]1CCCN1C(=O)CCc1ccc(O)cc1)C(N)=O`: the result in data set [1] was inactive. Also, the IC50 in data set [2] was 4.5 µM.

Turning to `CC1(C(=O)N[C@@H](CCCCN)C(=O)N[C@@H](CCCNC(=N)N)C(N)=O)CCCN1C(=O)Cc1ccccc1` (stereo partly drawn) (PhAc-[ξαMeP]-Lys-Arg-NH2), in data set [1], the outcome was inactive. Moreover, the IC50 in data set [2] is more than 100 µM.

As to `N=C(N)NCCC[C@H](NC(=O)[C@H](CCCCN)NC(=O)[C@@H]1CCCN1C(=O)C1CCCC1)C(N)=O`, in data set [1], the result was inactive. The IC50 in data set [2] was more than 100 µM.

Regarding `N=C(N)NCCC[C@H](NC(=O)C[C@@H](CCCN)NC(=O)[C@@H]1CCCN1C(=O)Cc1ccc(O)cc1)C(N)=O`, in data set [1], the outcome was inactive. The IC50 in data set [2] was determined as 32.9 µM.

On to `N=C(N)NCCC[C@H](NC(=O)[C@H](CCCCN)NC(=O)[C@@H]1CCCN1C(=O)Cc1ccccc1)C(N)=O` (PhAc-Pro-Lys-Arg-NH2), for which, in data set [3], the inhibition was more than 50%. Also, in data set [1], the result was inactive. Also, in data set [2], the IC50 amounted to 6.85 µM.

Take `N=C(N)NCCC[C@H](NC(=O)[C@H](CCCCN)NC(=O)[C@@H]1CCCN1C(=O)C1CCCCC1)C(N)=O`: in data set [1], the result was inactive. Further, the IC50 in data set [2] was more than 100 µM.

For the molecule `N=C(N)NCCC[C@@H](NC(=O)[C@H](CCCCN)NC(=O)[C@@H]1CCCN1C(=O)Cc1ccc(O)cc1)C(N)=O`, the outcome in data set [1] was inactive. In addition, the IC50 in data set [2] was determined as 4.2 µM.

Consider `C[C@H](NC(=O)[C@H](CCCCN)NC(=O)[C@@H]1CCCN1C(=O)Cc1ccc(O)cc1)C(N)=O`, for which the outcome in data set [1] was inactive. Moreover, the IC50 in data set [2] was determined as 4.8 µM.

Turning to `NCCCC[C@H](NC(=O)[C@H](CCCCN)NC(=O)[C@@H]1CCCN1C(=O)Cc1ccc(O)cc1)C(N)=O`, the result in data set [1] was inactive. Moreover, the IC50 in data set [2] stood at 1 µM.

Turning to `N=C(N)NCCC[C@H](NC(=O)[C@H](CCCNC(=N)N)NC(=O)[C@H](CCCNC(=N)N)NC(=O)[C@H](CCC(N)=O)NC(=O)[C@H](CCCNC(=N)N)NC(=O)[C@H](CCCNC(=N)N)NC(=O)[C@H](CCCCN)NC(=O)[C@H](CCCCN)NC(=O)[C@H](CCCNC(=N)N)NC(=O)CNC(=O)[C@H](CCCNC(=N)N)NC(=O)[C@H](CCCCN)NC(=O)[C@@H]1CCCN1C(=O)Cc1ccc(O)cc1)C(N)=O`, the Drug uptake result in data set [4] is given as “Active”. In addition, the Kd in data set [5] came to 0.6 µM; in data set [6], 3.4 µM.

Turning to `N=C(N)NCCC[C@H](NC(=O)[C@H](CCCCN)NC(=O)[C@@H]1CCCN1CCc1ccc(O)cc1)C(N)=O`, in data set [1], the result was inactive. Also, the IC50 in data set [2] was more than 100 µM.

For `N=C(N)NCCC[C@H](NC(=O)[C@H](CCCCN)NC(=O)[C@@H]1CCCN1C(=O)Cc1ccc(CO)cc1)C(N)=O`, the result in data set [1] was inactive.

For `N=C(N)NCCC[C@H](NC(=O)[C@H](CCCCN)NC(=O)[C@@H]1CCCN1C(=O)CCc1ccc(N)cc1)C(N)=O`, in data set [1], the result was inactive. Moreover, the IC50 in data set [2] turned out to be 12 µM.

Regarding `N=C(N)NCCC[C@H](NC(=O)[C@H](CCCCN)NC(=O)[C@@H]1CCCN1C(=O)Cc1ccc(N)cc1)C(N)=O`, the outcome in data set [1] was inactive. Further, the IC50 in data set [2] was 4.3 µM.

Take `C[C@@H](O)[C@H](NC(=O)[C@H](CCCCN)NC(=O)[C@@H]1CCCN1C(=O)Cc1ccc(O)cc1)C(N)=O`: the result in data set [1] was inactive. Moreover, the IC50 in data set [2] was found to be 4.8 µM.

Turning to `NCCCC[C@H](NC(=O)[C@@H]1CCCN1C(=O)Cc1ccc(O)cc1)C(N)=O`, the result in data set [1] was inactive. The IC50 in data set [2] came to 16 µM.

`N=C(N)NCCC[C@H](NC(=O)[C@H](CCCCN)NC(=O)[C@@H]1CCCN1C(=O)c1ccccc1)C(N)=O` (Bz-Pro-Lys-Arg-NH2): the outcome in data set [1] was inactive. Further, in data set [2], the IC50 was more than 100 µM.

Take `COc1ccc(CC(=O)N2CCC[C@H]2C(=O)N[C@@H](CCCCN)C(=O)N[C@@H](CCCNC(=N)N)C(N)=O)cc1`: the result in data set [1] was inactive. Also, the IC50 in data set [2] is more than 100 µM.

Turning to `N=C(N)NCCC[C@H](NC(=O)[C@H](CCCCN)NC(=O)c1ccccc1NC(=O)Cc1ccc(O)cc1)C(N)=O`, the outcome in data set [1] was inactive. Besides, the IC50 in data set [2] was more than 100 µM.

As for `N=C(N)NCCC[C@H](NC(=O)[C@H](CCCNC(=N)N)NC(=O)[C@H](CCCNC(=N)N)NC(=O)[C@H](CCCNC(=N)N)NC(=O)[C@H](CCCNC(=N)N)NC(=O)[C@H](CCCNC(=N)N)NC(=O)[C@H](CCCCN)NC(=O)[C@@H]1CCCN1C(=O)Cc1ccc(O)cc1)C(N)=O` (X1-PKRRRRRR-NH2), the inhibition entry in data set [7] is “Active”. The Drug uptake result in data set [4] is reported as “Active”. The results for the Kd in data set [5] and in data set [6] were 0.3 µM and 1 µM, respectively.
